Results taken from ChEMBL document CHEMBL1134126, “Phenylcyanoguanidines as inhibitors of glucose-induced insulin secretion from beta cells” (Bioorg Med Chem Lett, 2001).

Tests used:
[1] = tested on: Beta-TC6; test: Percent efficacy of compound for the in vitro inhibition of insulin release from murine beta-TC6 cells; assay type: functional, Mus musculus
Summary of the method: (§1)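 βTC6 cells washed twice in NN buffer (pH-buffered Krebs-type saline with HEPES) plus 0.1% BSA, preincubated 60 min, then incubated 3 h with 22 mM glucose, 0.1 mM IBMX and serial compound dilutions. Supernatant insulin measured by competition ELISA against rat insulin standards with peroxidase-labelled insulin and TMB read-out. EC50 (potency) and percentage inhibition (efficacy) derived from curves; at least two experiments.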

[2] = tested on: Beta-TC6; test: In vitro inhibition of insulin release from murine beta-TC6 cells; assay type: functional, cell-based; conditions: Mus musculus; summary of the method: as §1
[3] = In vitro membrane potential on murine beta-TC3 cells; assay type: functional; conditions: Mus musculus
[4] = species on record: Rattus norvegicus; test: In vitro ability to relax phenylephrine contracted rat aorta rings; assay type: functional
[5] = species on record: Rattus norvegicus; test: Compound was evaluated for the inhibition of insulin release from rat islets; assay type: functional
Summary of the method: (§2)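 Rat islets isolated by collagenase digestion and Ficoll gradient (40–13%), cultured overnight in RPMI/10% FCS/11 mM glucose, then 10 islets per well overnight in DMEM/10% FCS/3 mM glucose. Tested as for βTC6: NN buffer with 0.1% BSA, 3 h with 22 mM glucose and compound dilutions, no IBMX; insulin by competition ELISA.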

[6] = In vitro membrane potential on murine beta-TC3 cells; NA= not active; assay type: functional, Mus musculus
[7] = In vitro membrane potential on murine betaTC3 cells; NA=not active; assay type: functional, Mus musculus
[8] = species on record: Rattus norvegicus; test: Concentration required for the inhibition of insulin release from rat islets; assay type: functional; summary of the method: as §2

Compound | IC50 [2] [µM] | IC50 [3] [µM] | IC50 [4] [µM] | IC50 [5] [µM] | IC50 [6] | IC50 [7] | IC50 [8] [µM] | Efficacy [1] [%]
CC1=Nc2ccc(Cl)cc2S(=O)(=O)N1 [DIAZOXIDE] | 22.4 | 77.4 | 11.5 | 6.1 | – | – | – | 23
CCC/N=C(\NC#N)Nc1cc(C(F)(F)F)cc(C(F)(F)F)c1 | 5 | 0.9 | 12.4 | – | – | – | – | 58
CC(C)CC/N=C(\NC#N)Nc1cc(Cl)cc(Cl)c1 | 0.7 | 4 | 18.7 | – | – | – | – | 72
CC(/N=C(\NC#N)Nc1cccc(C(F)(F)F)c1)C(C)(C)C (configuration not stated) | > 100 | > 100 | 88 | – | – | – | – | 29
COc1cc(N/C(=N/CCC(C)C)NC#N)cc(C(F)(F)F)c1 | 3.9 | 13 | 79 | – | – | – | 4.8 | 79
CCC/N=C(\NC#N)Nc1cc(Cl)cc(Cl)c1 | 3.7 | 36 | 31 | – | – | – | – | 50

These reach a lower IC50 [4]. Values come first.

IC50 [2] [µM] | IC50 [3] [µM] | IC50 [4] [µM] | IC50 [5] [µM] | IC50 [6] | IC50 [7] | IC50 [8] [µM] | Compound | Efficacy [1] [%]
4.6 | – | 8.7 | – | Not Active | – | – | CC(/N=C(\NC#N)Nc1cc(C(F)(F)F)cc(C(F)(F)F)c1)C(C)(C)C (configuration not stated) | 78
2 | 0.5 | 5.6 | – | – | – | – | CC(C)CC/N=C(\NC#N)Nc1cc(C(F)(F)F)cc(C(F)(F)F)c1 | 77
– | – | 1.5 | – | – | – | – | CC(N/C(=N\C#N)Nc1ccncc1)C(C)(C)C (configuration not stated) [PINACIDIL ANHYDROUS] | –
– | – | 0.9 | – | Not Active | – | – | CCC(C)(C)/N=C(\NC#N)Nc1cc(C(F)(F)F)cc(C(F)(F)F)c1 | –
26.7 | 19 | 0.5 | – | – | – | 2.2 | CC(/N=C(\NC#N)Nc1cc(Cl)cc(Cl)c1)C(C)(C)C (configuration not stated) | 86
2.3 | – | 0.3 | – | – | Not Active | – | CCC(C)(C)/N=C(\NC#N)Nc1cc(Cl)cc(Cl)c1 | 57
– | – | 0.25 | – | – | – | – | CCC(C)(C)/N=C(\NC#N)Nc1cccnc1 | –
